From PubChem BioAssay
An excerpt weighted towards active compounds, which were near 1.6% of everything screened.
DDE Tn6 FP inh: DD(E)-Tn6 binding inhibition, primary FP screen; Fibrin DD(E) TRITC-Tn6 fluorescence polarization displacement; inhibition, % at 8.3 µM; 370,000 tested, 0.21% active; AID 720509;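 active = inhibition above a per-campaign cutoff: mean of compounds within control limits plus 3 SD, cut at about 15% in these data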;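 also: 0% = median of all compound wells on the plate and 100% = blocking peptide control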
Target sequence (P02675 whole entry, looked up): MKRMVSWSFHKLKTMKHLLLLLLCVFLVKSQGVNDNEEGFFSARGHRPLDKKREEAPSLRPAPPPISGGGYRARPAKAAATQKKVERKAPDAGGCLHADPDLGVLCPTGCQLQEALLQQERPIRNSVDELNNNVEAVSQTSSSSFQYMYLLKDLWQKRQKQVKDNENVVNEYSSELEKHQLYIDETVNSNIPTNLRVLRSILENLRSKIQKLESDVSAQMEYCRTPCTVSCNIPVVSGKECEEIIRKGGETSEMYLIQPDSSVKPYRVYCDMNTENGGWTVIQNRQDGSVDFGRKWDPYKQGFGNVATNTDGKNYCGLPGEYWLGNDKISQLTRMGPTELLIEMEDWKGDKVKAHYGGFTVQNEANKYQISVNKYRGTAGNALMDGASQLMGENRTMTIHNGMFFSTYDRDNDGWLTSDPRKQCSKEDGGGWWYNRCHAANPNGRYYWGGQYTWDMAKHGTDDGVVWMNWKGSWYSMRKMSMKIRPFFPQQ
ADAM10 inh: ADAM10 inhibition, QFRET primary screen; O14672; recombinant ADAM10, EDANS/DABCYL FRET peptide cleavage, 3 h; inhibition, % at 7 µM; 370,000 tested, 0.62% active;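 active = inhibition above a per-campaign cutoff equal to the mean of compounds falling between control-based bounds plus 3 SD, cut at about 20% in these data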;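 also: 0% = DMSO wells while the 100% control is not disclosed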
MT1-MMP act inh: blocks activation of human MT1-MMP. P50281. HT1080 RFP-PRO-GFP cells, GFP/RFP ratio fluorescence, overnight; percent of plate control window, DMSO zero. GFP/RFP ratio change, % at 20 µM. 360,000 tested, 0.061% active. AID 651647;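 active = GFP/RFP ratio change of at least 30% with cell ATP level not reduced by more than half and red fluorescence within 50% of control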
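Material: RFP-PRO-GFP reporter HT1080 cells. Dosing: single-point 20 µM compound, 1% DMSO. Controls: DMSO and RFP-L50D-GFP cell wells. Timing: cells overnight before dosing, compound overnight, 37 °C, 5% CO2. Measure: GFP/RFP fluorescence ratio.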
DDE Tn7 FP inh: inhibitors of Tn7 peptide binding to human fibrin DD(E). P02675. inhibition, % at 8.3 µM. 370,000 tested, 0.13% active. FP displacement of FITC-Tn7 peptide from fibrin DD(E); 0% = median of compound wells per plate;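 active = inhibition above the mean of compounds falling within the control limits plus 3 SD of them, cut at about 14% in these data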;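 also: 0% = plate median of compound wells and 100% = 10 µM Aha-Tn7 peptide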
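Assay system: Human clot-derived fibrin DD(E) complex | Buffer or medium: Tris/NaCl/CaCl2 buffer, pH 7.8 | Repeats: One replicate per compound | Benchmarks: Aha-Tn7 high control | Measure: % inhibition scaled between sample-field median and high-control FP | Schedule: 10 min plus 3 h, room temperature | Signal: Fluorescence polarization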
ADAM17 inh: inhibitors of human ADAM17; AID 720648; recombinant ADAM17, EDANS/DABCYL FRET peptide cleavage; P78536; inhibition, % at 6.95 µM; 370,000 tested, 0.83% active;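 active = inhibition above the mean of compounds lying between control limits plus 3 SD, set per campaign, cut at about 8.5% in these data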;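 also: 0% = DMSO-only wells as the low control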
Numbers without * were called inactive; i = inactive; · = not tested or not shown.

SMILES	DDE Tn6 FP inh	ADAM10 inh	MT1-MMP act inh	DDE Tn7 FP inh	ADAM17 inh
CC(=O)Nc1cccc(NC(=O)c2ccc3c(c2)CCN3S(=O)(=O)c2ccccc2)c1	2	11	8	-1	4
COc1ccc(NC(=S)NC(NC(=O)c2cccc(C)c2)C(Cl)(Cl)Cl)c([N+](=O)[O-])c1 (configuration not stated)	-1	21*	12	5	7
CN(C)CCCn1c2c3ccccc3ccc2c2oc(=O)c3ccccc3c21	8	-342	-49	17*	-60
COc1ccc(-c2c(C(=O)c3ccccc3)[nH]c(N)c2C(=O)c2c[nH]c3ccccc23)cc1OC	4	12	·	-2	3
Cc1ccc(Cn2c(SCC(=O)N3CC(=O)Nc4ccccc43)nc3ccccc3c2=O)cc1	-6	16	-24	3	8.9*
CC(C)(C)N1Cc2nnn(Cc3ccccc3)c2-c2cc(N3CCCCC3)ccc2S1(=O)=O	-1	-14	·	4	-7
O=C(O)CCCN1C(=O)C2C3CCC(O3)C2C1=O (configuration not stated)	-3	10	6	0	0
O=C(Nc1ccccc1)OC1CC2CC1[C@H]1CCCCN1[C@H]2Cc1ccccc1 (some centres not stated)	5	-4	·	1	1
O=C(Cc1c[nH]c2ccccc12)Nc1ccc(Nc2cccnc2)c(-c2cccc(Cl)c2)c1	3	3	·	1	0
CC(=C1SC(=S)NC1=O)c1ccc(Cl)c(O)c1	-1	-13	·	1	-2
Brc1ccc(C2=CC(c3cccs3)n3ncnc3N2)cc1 (configuration not stated)	4	-206	-269	19*	-55
O=C(Nc1ccc(Br)c(C(F)(F)F)c1)c1ccc(C(F)(F)F)cc1	-4	15	-18	-2	6
Cc1cc(/C=N/NC(N)=S)c(O)c(/C=N/NC(N)=S)c1	5	-29	-122	43*	-9
COc1ccc(OC)c2cc3ccccc3cc12	-2	-27	-29	18*	-5
CCCN(CCC)c1cc(=O)nc2ccccn12	3	-11	·	1	-5
Cc1c(Cl)cnc(NC(=O)COC(=O)/C=C/c2ccco2)c1Cl	-3	-17	-10	3	-9
O=C1NC(=O)C2(N1)c1ccccc1-c1ccccc12	4	-10	2	4	-1
COc1ccc([N+](=O)[O-])cc1NCc1cccnc1	5	-10	1	-3	-3
CCOC(=O)[C@@H]1[C@H]2COc3ccc(Br)cc3[C@H]2N2C(=O)N(c3ccc(C(F)(F)F)cc3)C(=O)[C@]12C	-3	24*	-2	5	5
O=C(Nc1cc(C(F)(F)F)ccc1N1CCOCC1)c1ccccc1	-9	5	-2	4	-3
CCn1c(CSc2nnc3ccccn23)nc2cc(C(=O)O)ccc21	20*	2	42*	-3	-3
COc1ccc(-n2c(=S)[nH]c3cc(C(=O)Nc4ccccc4OC)ccc3c2=O)cc1	-2	0	·	-2	0
CCOC(=O)c1ccc(NC(=O)c2ccc(CN3CCc4ccccc4C3)cc2)cc1	6	8	4	4	0
O=C(CN1CCCN(S(=O)(=O)c2ccc(Br)s2)CC1)Nc1ccc(Cl)cc1	1	20*	6	11	2
C=C(C)C(=O)N1CC2(CC(c3cccc(NC(=O)COc4ccc(Cl)cc4)c3)=NO2)C[C@@H]1C(N)=O (some centres not stated)	-5	-13	3	-4	5
SMILES	DDE Tn6 FP inh	ADAM10 inh	MT1-MMP act inh	DDE Tn7 FP inh	ADAM17 inh
Cn1c(=O)c(N)c2c3c(c(Br)ccc31)C(=O)c1ccccc1-2	16*	2	-138	-6	1
Cc1ccc(S(=O)(=O)Nc2ccc(N(C)C)cc2)cc1	-3	-17	2	-7	3
Cc1ccc2ccc(C(Nc3ccccn3)c3ccccc3)c(O)c2n1 (configuration not stated)	-1	25*	5	-9	8
Cc1csc(NC(=O)CSc2nnc(-c3ccncc3)o2)n1	17*	8	-1	2	-1
C[C@@H]1COc2cc(Br)ccc2S(=O)(=O)N1Cc1cn(Cc2ccccc2)nn1	-3	5	·	-9	2
CN(CC(=O)Nc1ccc(F)cc1)C(=O)COC(=O)c1ccc(=O)n(Cc2ccccc2)n1	15	-13	-2	56*	-1
CCOC(=O)c1cnn(-c2c(Cc3ccccc3)c(C)nc3c(-c4ccccc4)c(C)nn23)c1N	-5	10	-8	1	10*
C=CCn1c(SCc2c(C(=O)OC)sc(N)c2C(=O)OC)nnc1-c1ccc(Br)cc1	-1	20*	4	-1	4
CCCCNS(=O)(=O)c1ccc2nc(SCC(=O)Nc3sccc3C#N)[nH]c2c1	-10	20*	-18	-6	13*
CCOCC(=O)Nc1cc(S(=O)(=O)N2CCOCC2)ccc1N1CCCCC1	0	13	-8	-5	2
C[C@@H]1CN([C@H](C)CO)C(=O)Cc2cc(NC(=O)Nc3ccccc3)ccc2O[C@@H]1CN(C)Cc1ccc2c(c1)OCO2	-10	20*	3	-2	4
C=CCn1c(Cc2cccs2)nnc1SCC(=O)Nc1ccc(OCc2ccccc2)cc1	-2	13	·	9	8
C[C@@H]1CN([C@H](C)CO)C(=O)c2cc(NC(=O)Nc3ccc(F)cc3)ccc2O[C@@H](C)CCCCO[C@@H]1CN(C)C(=O)CCCN(C)C	-1	-6	·	-1	-4
CCCCNC(=O)CSc1nc2ccsc2c(=O)n1C1CCN(C(=O)OCC)CC1	-3	20*	4	2	0
CC(=O)NC(Cc1cc(C)ccc1C)C(=O)N1CCN(C(=O)Nc2ccc(C(C)=O)cc2)CC1 (configuration not stated)	8	1	1	15*	-3
COc1ccc(Nc2ccc3c(c2)=NC2(CCCCC2)[N+]=3[O-])cc1	-5	6	-19	-4	9.7*
CCCCOc1ccc(CSCCNC(=S)Nc2ccccc2)cc1	-1	14	0	2	5
COC(=O)c1ccc(N/C(=N/S(=O)(=O)c2ccccc2)c2ccccc2)cc1	-1	3	-6	0	1
O=C1c2cccc(NCCNCCO)c2C(=O)c2cccc(NCCNCCO)c21	48*	-16	42	9	-7
CCCCC[C@@H](C)N1C[C@H](COCc2ccccc2)Oc2cc(N3CCC[C@H]3COC)ccc2S1(=O)=O	0	-7	-9	9	-5
C[C@H](CO)N1C[C@H](C)[C@@H](CN(C)C(=O)Nc2ccc(C(F)(F)F)cc2)Oc2c(NC(=O)Nc3ccc(C(F)(F)F)cc3)cccc2C1=O	3	29*	3	1	12*
COc1ccc(C(=O)c2ccc3oc(-c4ccc(OC)cc4)c(-c4ccc(O)cc4)c3c2)cc1	-3	5	-7	-2	8.6*
